Assay results taken from ChEMBL document CHEMBL4725234, “Structure-activity relationship analyses of fusidic acid derivatives highlight crucial role of the C-21 carboxylic acid moiety to its anti-mycobacterial activity” (Bioorg Med Chem, 2020).
≈ marks a conversion by molar mass, not a printed value.

Assays:
CHO-K1 = test: Cytotoxicity against CHOK1 cells assessed as reduction in cell viability; format: cell-based; conditions: Cricetulus griseus
[1] = tested on: Mycobacterium tuberculosis; test: Antimycobacterial activity against Mycobacterium tuberculosis H37Rv; format: functional
Summary of the method: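 Drug-sensitive M. tuberculosis H37Rv grown in a glycerol-containing medium; MIC99 is the minimum concentration that inhibits growth of 99% of the bacterial population.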

Compound | IC50 (CHO-K1) [µM] | MIC99 [1] [µM]
CC(=O)O[C@H]1C[C@@]2(C)[C@@H](C[C@@H](O)[C@H]3[C@@]4(C)CC[C@@H](O)[C@@H](C)[C@@H]4CC[C@@]32C)/C1=C(\CCC=C(C)C)C(=O)NNS(=O)(=O)c1ccc(Cl)cc1 | 53.2 | > 125
CC(=O)O[C@H]1C[C@@]2(C)[C@@H](C[C@@H](O)[C@H]3[C@@]4(C)CC[C@@H](O)[C@@H](C)[C@@H]4CC[C@@]32C)/C1=C(\CCC=C(C)C)c1n[nH]c(=O)o1 | 82 | 80 (≈ 44.5 µg/mL)
CCCCS(=O)(=O)NNC(=O)/C(CCC=C(C)C)=C1\[C@@H](OC(C)=O)C[C@@]2(C)[C@H]1C[C@@H](O)[C@H]1[C@@]3(C)CC[C@@H](O)[C@@H](C)[C@@H]3CC[C@@]12C | 49.9 | > 125
CCS(=O)(=O)NNC(=O)/C(CCC=C(C)C)=C1\[C@@H](OC(C)=O)C[C@@]2(C)[C@H]1C[C@@H](O)[C@H]1[C@@]3(C)CC[C@@H](O)[C@@H](C)[C@@H]3CC[C@@]12C | 77.3 | 40 (≈ 24.9 µg/mL)
CC(=O)O[C@H]1C[C@@]2(C)[C@@H](C[C@@H](O)[C@H]3[C@@]4(C)CC[C@@H](O)[C@@H](C)[C@@H]4CC[C@@]32C)/C1=C(\CCC=C(C)C)C(=O)NS(=O)(=O)c1ccc(F)c(F)c1 | 81.4 | 20 (≈ 13.8 µg/mL)
CC[C@H]1CN2CCc3cc(OC)c(OC)cc3[C@@H]2C[C@@H]1C[C@H]1NCCc2cc(OC)c(OC)cc21 [EMETINE] | 0.4 | 
CC(=O)O[C@H]1C[C@@]2(C)[C@@H](C[C@@H](O)[C@H]3[C@@]4(C)CC[C@@H](O)[C@@H](C)[C@@H]4CC[C@@]32C)/C1=C(\CCC=C(C)C)C(=O)NCCO |  | > 125
CC(=O)O[C@H]1C[C@@]2(C)[C@@H](C[C@@H](O)[C@H]3[C@@]4(C)CC[C@@H](O)[C@@H](C)[C@@H]4CC[C@@]32C)/C1=C(\CCC=C(C)C)C(=O)NS(=O)(=O)c1ccc(C#N)cc1 |  | 125 (≈ 85.1 µg/mL)
CCCCC(=O)O[C@@H]1CC[C@@]2(C)[C@@H](CC[C@@]3(C)[C@H]2[C@H](O)C[C@H]2/C(=C(\CCC=C(C)C)C(=O)NNS(C)(=O)=O)[C@@H](OC(C)=O)C[C@@]23C)[C@@H]1C |  | 62.5 (≈ 43.3 µg/mL)
CC(=O)O[C@H]1C[C@@]2(C)[C@@H](C[C@@H](O)[C@H]3[C@@]4(C)CC[C@@H](OC(=O)c5ccc([N+](=O)[O-])cc5)[C@@H](C)[C@@H]4CC[C@@]32C)/C1=C(\CCC=C(C)C)C(=O)O |  | > 125
CC(=O)O[C@H]1C[C@@]2(C)[C@@H](C[C@@H](O)[C@H]3[C@@]4(C)CC[C@@H](OC(=O)c5ccc(F)cc5)[C@@H](C)[C@@H]4CC[C@@]32C)/C1=C(\CCC=C(C)C)C(=O)O |  | > 125
CO[C@H]1/C=C/O[C@@]2(C)Oc3c(C)c(O)c4c(O)c(c(/C=N/N5CCN(C)CC5)c(O)c4c3C2=O)NC(=O)/C(C)=C\C=C\[C@H](C)[C@H](O)[C@@H](C)[C@@H](O)[C@@H](C)[C@H](OC(C)=O)[C@@H]1C [RIFAMPIN] |  | 0.005 (≈ 0.00411 µg/mL)
CC(=O)O[C@H]1C[C@@]2(C)[C@@H](C[C@@H](O)[C@H]3[C@@]4(C)CC[C@@H](O)[C@@H](C)[C@@H]4CC[C@@]32C)/C1=C(\CCC=O)C(=O)O |  | 40 (≈ 19.6 µg/mL)
CC(=O)O[C@H]1C[C@@]2(C)[C@@H](C[C@@H](O)[C@H]3[C@@]4(C)CC[C@@H](O)[C@@H](C)[C@@H]4CC[C@@]32C)C1=O |  | > 125
CC(=O)O[C@H]1C[C@@]2(C)[C@@H](CC(=O)[C@H]3[C@@]4(C)CCC(=O)[C@@H](C)[C@@H]4CC[C@@]32C)/C1=C(\CCC=C(C)C)C(=O)O |  | 11.9 (≈ 6.1 µg/mL)
CC(=O)O[C@H]1C[C@@]2(C)[C@@H](C[C@@H](O)[C@H]3[C@@]4(C)CC/C(=N\OCc5ccccc5)[C@@H](C)[C@@H]4CC[C@@]32C)/C1=C(\CCC=C(C)C)C(=O)O |  | 40 (≈ 24.8 µg/mL)
CCCCC(=O)O[C@@H]1CC[C@@]2(C)[C@@H](CC[C@@]3(C)[C@H]2[C@H](O)C[C@H]2/C(=C(\CCC=C(C)C)C(=O)NN)[C@@H](OC(C)=O)C[C@@]23C)[C@@H]1C |  | 62.5 (≈ 38.4 µg/mL)
